According to ChEMBL document CHEMBL4330170, “Acidiphilamides A-E, Modified Peptides as Autophagy Inhibitors from an Acidophilic Actinobacterium, Streptacidiphilus rugosus” (J Nat Prod, 2019):
Calls of active or inactive are those of the source. The calls are words filed in the database; no cut-off is given here. Non-standard residues stand in square brackets, D forms with d. Residues, ends and D or L forms follow the SMILES beside them. *: point of attachment. Phe(ol) = N[C@H](CO)Cc1ccccc1; Isovaleryl = CC(C)CC(=O)*; Propionyl = CCC(=O)*; Butyryl = CCCC(=O)*

How the values were obtained:
HeLa [1] = assay: Inhibition of autophagic flux in human HeLa cells assessed as increase in LC3-2 level at 100 to 200 uM after 4 to 12 hrs by immunoblot analysis; type: functional, cell-based
In short: (§1)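 HeLa cells grown in DMEM with 10% FBS, 2 mM glutamine and penicillin/streptomycin, preincubated overnight, then exposed to compound at the indicated final concentrations for 4, 8 or 12 h. Whole-cell RIPA lysates run on SDS-PAGE, transferred to PVDF, blocked in 5% nonfat milk, probed with anti-LC3, anti-SQSTM1, anti-Ub, anti-α3 or anti-β-actin, HRP secondary, ECL detection.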

HeLa [2] = assay: Effect on p62/SQSTM1 protein expression in human HeLa cells at 100 to 200 uM after 4 to 12 hrs by immunoblot analysis; type: functional, cell-based; in short: as §1
HeLa [3] = assay: Effect on polyubiquitin conjugate protein expression in human HeLa cells at 100 to 200 uM after 4 to 12 hrs by immunoblot analysis; type: functional, cell-based; in short: as §1
HeLa [4] = assay: Inhibition of autophagic flux in human HeLa cells assessed as reduction in autolysosome formation by measuring increase in LC3-2 level at 200 uM after 8 hrs in presence of BafA1 by immunoblot analysis; type: functional, cell-based
In short: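 HeLa cells grown in normal DMEM to >90% confluence, washed with PBS, then cotreated for 8 h with compound (200 μM) plus bafilomycin A1 (100 nM) in DMEM, or under amino acid depletion in EBSS. Whole-cell RIPA lysates immunoblotted (SDS-PAGE, PVDF, milk block, HRP secondary, ECL); β-actin loading control.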

HeLa [5] = assay: Effect on proteasome subunit alpha-3 protein expression in human HeLa cells at 100 to 200 uM after 4 to 12 hrs by immunoblot analysis; type: functional, cell-based; in short: as §1
HeLa [6] = assay: Inhibition of autophagic flux in human HeLa cells assessed as increase in LC3-2 level after 4 to 12 hrs by immunoblot analysis; type: functional, cell-based; in short: as §1
HeLa [7] = assay: Inhibition of autophagic flux in human HeLa cells assessed as DQ-BSA quenching at 200 uM after 4 hrs by DAPI staining based fluorescence microscopic method; type: functional, cell-based
In short: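 HeLa cells on glass coverslips loaded with self-quenching BODIPY–BSA (DQ-BSA, 10 μg/mL) for 1 h, PBS-washed, then exposed to DMSO, EBSS or compound (200 μM) for 4 h. Fixed in 4% paraformaldehyde/PBS 15 min, mounted with DAPI-containing medium. Dequenched DQ-BSA puncta in autolysosomes imaged by fluorescence microscopy.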

HeLa [8] = assay: Inhibition of autophagic flux in human HeLa cells assessed as increase in LC3-2 level at 100 to 200 uM after 4 to 12 hrs by immunoblot analysis
[9] = biological target: 26S proteasome (Homo sapiens) (UniProt Q99460+P49721+P20618+P28074+P28062+P28065+P28072+O00487+P25786+P25787+P25788+P25789+P28066+P60900+O14818+Q8TAA3+P40306+A5LHX3+P49720+P28070+Q99436+Q16186+P35998+P62191+P43686+P62333+P17980+P62195+Q13200+O43242+O00232+O00231+Q15008+P51665+Q9UNM6+P55036+P48556+P60896); assay: Inhibition of human 26S proteasome using suc-LLVY-AMC as substrate up to 40 mins by fluorescence assay; type: protein-complex assay
In short: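 Purified human 26S proteasomes incubated with compound and fluorogenic substrate suc-LLVY-AMC. Substrate hydrolysis followed as AMC fluorescence (RFU) over time.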

For `CC[C@H](C)[C@H](NC(=O)[C@H](Cc1ccc(O)cc1)NC(=O)CC(C)C)C(=O)N[C@H](CO)CCSC`, the “LC3-II increase (active/not active)” value (HeLa [1]) was “inactive”.
For `CCCC(=O)N[C@@H](Cc1ccccc1)C(=O)N[C@H](C(=O)N[C@H](CO)Cc1ccccc1)[C@@H](C)CC` (Butyryl-Phe-Ile-[Phe(ol)]), the Activity (HeLa [2]) was “inactive”, the Activity (HeLa [3]) was “inactive” and the inhibition (HeLa [4]) was “inactive”. The Activity (HeLa [5]) was “inactive”, the inhibition (HeLa [6]) was “Dose-dependent effect” and the inhibition (HeLa [7]) was “Active”. For the same compound, the inhibition (HeLa [8]) was “Active” and the inhibition [9] was “inactive”.
With `CC[C@H](C)[C@H](NC(=O)[C@H](Cc1ccccc1)NC(=O)CC(C)C)C(=O)N[C@H](CO)Cc1ccccc1` (Isovaleryl-Phe-Ile-[Phe(ol)]) the “LC3-II increase (active/not active)” value (HeLa [1]) was “inactive”.
With `CC(C)CC(=O)N[C@@H](Cc1ccccc1)C(=O)N[C@H](C(=O)N[C@H](CO)Cc1ccccc1)C(C)C` (Isovaleryl-Phe-Val-[Phe(ol)]) the Activity (HeLa [2]) was “inactive”, the Activity (HeLa [3]) was “inactive” and the inhibition (HeLa [4]) was “inactive”. The Activity (HeLa [5]) was “inactive”, the inhibition (HeLa [6]) was “Dose-dependent effect” and the inhibition (HeLa [7]) was “Active”. The inhibition (HeLa [8]) was “Active” and the inhibition [9] was “inactive”.
In the case of `CC[C@H](C)[C@H](NC(=O)[C@H](Cc1ccc(O)cc1)NC(=O)CC(C)C)C(=O)N[C@H](CO)Cc1ccccc1` (Isovaleryl-Tyr-Ile-[Phe(ol)]), the “LC3-II increase (active/not active)” value (HeLa [1]) is reported as “inactive”.
In the case of `CC(C)CC(=O)N[C@@H](Cc1ccc(O)cc1)C(=O)N[C@H](C(=O)N[C@H](CO)Cc1ccccc1)C(C)C` (Isovaleryl-Tyr-Val-[Phe(ol)]), the “LC3-II increase (active/not active)” value (HeLa [1]) is reported as “inactive”.
For `CCC(=O)N[C@@H](Cc1ccc(O)cc1)C(=O)N[C@H](C(=O)N[C@H](CO)Cc1ccccc1)[C@@H](C)CC` (Propionyl-Tyr-Ile-[Phe(ol)]), the “LC3-II increase (active/not active)” value (HeLa [1]) was “inactive”.
